Results taken from paper PMC3058861 (Archives of biochemistry and biophysics, 2010).
Values after ≈ are worked out from the molar mass of the structure shown. Structures can show the parent of a compound that is named as a salt. Where two headings read alike, the source gives them in different places.

Legend:
hSULT2A1-DHEAS complex = molecular target: T1, hSULT2A1-DHEAS complex (Homo sapiens, UniProt Q06520); format: binding; settings: for Kd: enzyme pretreated with 80 μM (0.08 mM) DHEAS
T1 sequence (Q06520 1-285): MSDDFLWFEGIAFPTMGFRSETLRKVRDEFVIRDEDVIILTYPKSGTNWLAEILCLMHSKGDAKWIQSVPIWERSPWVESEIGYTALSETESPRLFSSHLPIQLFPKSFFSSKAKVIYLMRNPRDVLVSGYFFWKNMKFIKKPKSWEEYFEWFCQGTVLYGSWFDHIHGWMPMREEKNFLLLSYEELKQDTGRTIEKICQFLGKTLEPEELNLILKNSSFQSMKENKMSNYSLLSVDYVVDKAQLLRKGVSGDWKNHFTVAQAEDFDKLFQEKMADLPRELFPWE
Procedure, shortened: (§1)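 Purified recombinant hSULT2A1 at 25 nM (dimer basis) was equilibrated 15 min, then pretreated with 80 μM DHEA or 80 μM DHEAS. Test ligand (1.0–300 μM) was added stepwise with stirring at 37 ± 2 °C, and intrinsic tryptophan fluorescence was read after each addition. Data were fitted to a two-site Adair model, with Kd taken as the reciprocal association constants. Triplicates, mean ± SD.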

hSULT2A1-DHEA complex = molecular target: T2, hSULT2A1-DHEA complex (Homo sapiens, UniProt Q06520); experiment: Ligand binding to the hSULT2A1-DHEA complex by intrinsic tryptophan fluorescence; settings: read-out: Kd2(app); enzyme pretreated with 80 μM (0.08 mM) DHEA
T2 sequence (Q06520 1-285): T1 sequence (Q06520 1-285)
Procedure, shortened: as §1

hSULT2A1 [1] = molecular target: T3, hSULT2A1 (Homo sapiens, UniProt Q06520); experiment: Ligand binding to ligand-free hSULT2A1 by intrinsic tryptophan fluorescence; settings: read-out: dissociation constant (hyperbolic single site); ligand-free enzyme, pH 7.0, 37 °C
T3 sequence (Q06520 1-285): T1 sequence (Q06520 1-285)

hSULT2A1-PAP complex = molecular target: T4, hSULT2A1-PAP complex (Homo sapiens, UniProt Q06520); experiment: Ligand binding to the hSULT2A1-PAP complex by intrinsic tryptophan fluorescence
T4 sequence (Q06520 1-285): T1 sequence (Q06520 1-285)

hSULT2A1 [2] = molecular target: T3, hSULT2A1; settings: sulfation of pregnenolone; cited from earlier work
hSULT2A1 [3] = molecular target: T3, hSULT2A1; experiment: Kinetics of DHEA sulfation catalyzed by recombinant hSULT2A1; format: biochemical; settings: for substrate inhibition by PAPS: 1.0-300 μM PAPS; for substrate inhibition by DHEA: 0.1-2.0 μM DHEA
[4] = Determination of DHEA solubility by light scattering; format: physicochemical; settings: potassium phosphate buffer, pH 7, aqueous buffer
[5] = read-out: Kd2(app), in the presence of 100 μM (0.1 mM) PAP
[6] = 0.25-20 μM DHEA, 200 μM PAPS, pH 7.0, 37 °C, substrate inhibition equation

Question: What does the source list for `Nc1ncnc2c1ncn2[C@@H]1O[C@H](COP(=O)(O)O)[C@@H](OP(=O)(O)O)[C@H]1O` [PAP, adenosine 3′,5′-diphosphate]?
Answer: Kd (hSULT2A1-DHEAS complex; read-out: Kd2(app)): 415 ± 75 µM; Kd (hSULT2A1-DHEA complex): 243 ± 27 µM

Question: With `C[C@]12CC[C@H](OS(=O)(=O)O)CC1=CC[C@@H]1[C@@H]2CC[C@]2(C)C(=O)CC[C@@H]12` [DHEAS, dehydroepiandrosterone sulfate] as the compound, how does the Kd (hSULT2A1 [1]) read?
Answer: 7.2 ± 0.3 µM

Question: And the Kd (hSULT2A1-PAP complex; read-out: Kd1(app), in the presence of 100 μM (0.1 mM) PAP)?
Answer: 3.3 ± 0.2 µM

Question: And the Kd (hSULT2A1-PAP complex; [5])?
Answer: 3.3 ± 0.2 µM

Question: What about the Kd (hSULT2A1-PAP complex; read-out: Kd(app) (hyperbolic single site), in the presence of 100 μM PAP) of the same compound?
Answer: 3.3 ± 0.2 µM

Question: Which “catalytic efficiency (kcat/Km) with hSULT2A1 relative to hSULT2B1 and hSULT2B2” value (hSULT2A1 [2]) does the source give for `CC(=O)[C@H]1CC[C@H]2[C@@H]3CC=C4C[C@@H](O)CC[C@]4(C)[C@H]3CC[C@]12C` [pregnenolone] here?
Answer: 3-8 fold

Question: Which results are given for `Nc1ncnc2c1ncn2[C@@H]1O[C@H](COP(=O)(O)OS(=O)(=O)O)[C@@H](OP(=O)(O)O)[C@H]1O` [PAPS, 3′-phosphoadenosine 5′-phosphosulfate]?
Answer: Kd2(app) relative to Kd1(app) (hSULT2A1-DHEAS complex; enzyme pretreated with 80 μM DHEAS): over 200 fold; Kd (hSULT2A1-DHEAS complex; read-out: Kd1(app)): 1.3 ± 0.4 µM; Kd (hSULT2A1-DHEAS complex; read-out: Kd2(app)): 315 ± 27 µM; substrate inhibition by PAPS (hSULT2A1 [3]; 80 μM DHEA): significant substrate inhibition; substrate inhibition by PAPS (hSULT2A1 [3]; DHEA 0.1 μM - 2.0 μM): no indication that PAPS displayed substrate inhibition; substrate inhibition by PAPS (hSULT2A1 [3]; DHEA 5.0 μM or 20 μM): did not exhibit substrate inhibition

Question: Which solubility [4] does the source give for `C[C@]12CC[C@H](O)CC1=CC[C@@H]1[C@@H]2CC[C@]2(C)C(=O)CC[C@@H]12` [DHEA, dehydroepiandrosterone (5-androsten-3β-ol-17-one)] here?
Answer: 80 µM (≈ 23.1 µg/mL)

Question: What about the Kd (hSULT2A1-PAP complex; [5]) of the same compound?
Answer: 22 ± 3.2 µM

Question: What about the “substrate inhibition by DHEA” value (hSULT2A1 [3]; intermediate PAPS 5.0 – 60 μM) of the same compound?
Answer: substrate inhibition was observed

Question: And the “substrate inhibition by DHEA” value (hSULT2A1 [3]; lowest (1.0 μM) and highest (100 and 300 μM) PAPS)?
Answer: substrate inhibition was not evident

Question: And the “Kis (substrate inhibition constant)” value (hSULT2A1 [3]; [6])?
Answer: 8 ± 3 µM

Question: What about the Km (hSULT2A1 [3]; [6]) of the same compound?
Answer: 0.8 ± 0.3 µM

Question: What about the Vmax (hSULT2A1 [3]; [6]) of the same compound?
Answer: 245 ± 40 nmol/min/mg
